# Compounds with a hit are over-represented: about 4.3% of the library has one in this group of screens.
# Yeast superoxide: reduction of superoxide in aged yeast, primary screen, HTS | AID 2690, 2010 | hit rate 0.18% among 330,000 | S. cerevisiae aged cells, superoxide DHE fluorescence; hits give low values | superoxide response (% of plate mean), % at 10 µM;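 active means superoxide response under a set limit, about three screen SD below normal, cut at about 65% in these data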;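 further: yeast aged for seven days with compound at 30 °C before DHE staining; 100% = average MFI of all compound-treated wells on the plate with controls excluded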
# SMARCA2 activ: SMARCA2 (BRM) function activators, primary screen, cell-based, luminescence, high throughput; MG213 cells, MMTV-luciferase reporter, dexamethasone, overnight; activation, % at 9.1 µM; hit rate 1% among 370,000; AID 652017, 2013; in the data active means activation above about 7.8%;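 further: 0% = vehicle wells and 100% = reference activator wells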
# AHR activator: AHR activators, primary screen, cell-based, luminescence, luciferase reporter, human | Aryl hydrocarbon receptor (Homo sapiens), P35869 | hit rate 2.5% among 320,000 | AHR-responsive luciferase reporter cells | activation, % at 5 µM; in the data active means activation above about 47%;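 further: 0% = vehicle wells and 100% = reference agonist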
# Hep lipid drop: inhibitors of hepatocyte lipid droplet formation, primary screen, imaging, high-throughput imaging, BODIPY stain | AML12 mouse hepatocytes, oleate lipid droplets | inhibition, % at 6.5 µM | hit rate 0.4% among 240,000;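 active means lipid droplet intensity inhibited by at least 50%, with more than 500 cells counted; inconclusive means wells with under 300 cells, treated as cytotoxic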
#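 material = mouse AML12 hepatocyte cell line, fixed after treatment | also added = 100 µM oleic acid challenge | doses = compound at 6.5 µM only | schedule = overnight exposure | technique = Image-based BODIPY and DAPI two-channel analysis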
# SR-BI DiI inh: inhibitors of SR-BI mediated HDL lipid uptake, primary screen, ldlA[mSR-BI] cells, fluorescence, single point. ldlA[mSR-BI] CHO cells, DiI-HDL uptake fluorescence, 3 h. inhibition, % at 12.5 µM. hit rate 0.96% among 320,000. AID 488896, 2010;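 active means mean replicate inhibition of at least 70% and a set share of replicates each scoring 70 or more; inconclusive means meets just one of the two criteria; inactive means fails both criteria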;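 further: 0% = median of neutral control wells and 100% = median of positive control wells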
# Target sequence (Q61009 whole entry, looked up): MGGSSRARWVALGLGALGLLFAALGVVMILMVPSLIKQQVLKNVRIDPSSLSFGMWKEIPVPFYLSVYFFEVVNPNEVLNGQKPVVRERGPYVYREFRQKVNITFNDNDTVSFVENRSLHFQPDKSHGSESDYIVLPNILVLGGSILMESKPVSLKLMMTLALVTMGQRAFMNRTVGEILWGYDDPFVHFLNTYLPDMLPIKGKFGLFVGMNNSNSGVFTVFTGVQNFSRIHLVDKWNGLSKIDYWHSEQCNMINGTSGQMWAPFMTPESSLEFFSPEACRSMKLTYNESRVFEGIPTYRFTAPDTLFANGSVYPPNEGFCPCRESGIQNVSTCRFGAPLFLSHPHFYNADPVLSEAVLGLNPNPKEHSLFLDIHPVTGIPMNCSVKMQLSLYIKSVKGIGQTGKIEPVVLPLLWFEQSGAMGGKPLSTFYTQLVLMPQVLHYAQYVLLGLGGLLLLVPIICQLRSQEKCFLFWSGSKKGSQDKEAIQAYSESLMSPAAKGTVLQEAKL
# SR-BI uptake up: activators of SR-BI mediated DiI-HDL uptake, primary screen, ldlA[mSR-BI] CHO cells, DiI fluorescence; 3 h; 100 = double the neutral-control signal; activation, % at 12.5 µM; hit rate 0.096% among 320,000;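 active means mean replicate activation of at least 60% and every replicate at or above 60%; inconclusive means mean or all-replicate condition met, but not both; inactive means mean below 60% and not all replicates reaching 60%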;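 further: 0% = median plate neutral-control signal and 100% = twice that signal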
#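 Test system: SR-BI-overexpressing, LDLR-lacking CHO cells; Medium: Ham's F12 with 0.5% BSA, HEPES 25 mM, pH 7.4; Schedule: 3 h, 37 °C; Technique: bottom-read fluorescence, 550/595 nm.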
# * hit, by the source's call; i = inactive; ? = inconclusive; . = no result given.
SMILES,Yeast superoxide,SMARCA2 activ,AHR activator,Hep lipid drop,SR-BI DiI inh,SR-BI uptake up
CC(C)CN1C(=O)[C@]2(CC(=O)N(C)C2c2ccccc2)c2cc(-n3cc(C4=CCCCC4)nn3)ccc21 (some centres not stated),.,-4.3,.,.,.,.
Fc1ccc2nc(Nc3nc4c(F)cc(F)cc4s3)sc2c1,103.9,-2.4,31.0,-39.7,-23.8,23.8
O=c1c2ccccc2n(CC(O)CN2CCOCC2)c2ccccc12 (configuration not stated),114.4,3.4,6.5,-27.4,-2.9,2.9
O=C(N/N=C/c1ccccc1)c1ccc2c(c1)OCO2,98.5,2.7,70.0*,-3.3,-1.0,1.0
CC(=O)C1(C(=O)NC2CCCC2)CC(c2ccccc2C(F)(F)F)=NO1 (configuration not stated),.,-4.1,.,.,.,.
CCN1CCn2c3c(c4cccc(C)c42)CCCC31 (configuration not stated),102.8,-0.7,61.0*,-7.5,-2.9,2.9
Cc1c(C(=O)N(C)C(C)c2ccccn2)oc2c(F)cccc12 (configuration not stated),89.6,4.7,53.6*,-1.2,-3.3,3.3
COc1cccc(-c2nn(C)c3sc(C(=O)N4CCOCC4)cc23)c1,93.6,-1.7,58.4*,.,21.9,-22.5
Cc1ccc(NC(=O)NCc2nc3ccccc3n2C)cc1,97.3,-2.3,4.8,-2.3,-16.4,16.4
COc1cccc(CNC(=O)CN2CCCc3ccccc32)c1,.,-6.2,.,.,.,.
CN(C(=O)C(C)(C)C)c1ccc(OCC(=O)N2CCc3ccccc3C2)cc1,95.5,-6.9,-1.2,-30.8,94.8*,-94.8
CSCCC(NC(=O)c1ccc(Cl)cc1Cl)C(=O)N1CCN(C(=O)c2ccccc2)CC1 (configuration not stated),.,-2.2,.,.,77.8*,-77.8
O=C(Nc1nc(Cc2ccccc2)c(-c2ccccc2)n1Cc1ccccc1)c1ccccc1,.,-4.8,.,.,.,.
Cc1ccc2nc(/C(C#N)=C/c3cn[nH]c3-c3ccc(F)cc3)[nH]c2c1,106.4,3.4,76.5*,.,24.4,-24.4
Cc1ccc(C(C(=O)NC(C)(C)C)N(Cc2cccs2)C(=O)c2csnn2)cc1 (configuration not stated),103.2,-1.5,3.0,.,-18.8,18.8
COc1cc(C2N=C(c3ccccc3)NO2)cc(Br)c1O (configuration not stated),91.5,3.8,64.6*,0.4,-20.9,20.9
COc1ccc(Cn2ccc3ccc(-c4ccc5ccn(Cc6ccc(C#N)cc6)c5c4)cc32)cc1,.,0.1,.,.,.,.
CCOC(=O)c1ccc(NC(=O)OC[C@@H]2CSCCS(=O)(=O)N2)cc1,.,-6.8,.,.,.,.
CCCCCCCCN1C(=O)[C@@H](CC(=O)NCCCOCCCC)C[C@@]2(C(=O)OC)C1=C[C@H](C(C)C)O[C@@H]2C1CC1,.,-3.0,.,.,.,.
Cn1nc(C(=O)Nc2ccc(Br)cc2)cc1C(=O)Nc1ccc(Br)cc1,109.1,-0.5,64.8*,.,-4.1,4.1
O=C(O)C1CCN(C(=O)c2cccc3ccccc23)CC1,89.1,-0.3,-3.4,-3.2,.,.
CCc1cc(=O)oc2cc3occ(-c4ccc(OC)c(F)c4)c3cc12,121.0,-2.7,26.0,?,76.4*,-59.1
Cc1cc(/C=C2/NC(=O)N(Cc3ccccc3F)C2=O)c(C)n1C,91.0,0.8,76.5*,-18.4,24.5,-24.5
CCCCOCCCNC(=O)C[C@H]1C(=O)N(Cc2ccc(OC)cc2)C2=CCCC[C@@]21C(=O)OCC,.,-4.2,.,.,.,.
CCCn1nc(NC(=O)CC(C)C)c2cc3ccccc3nc21,99.5,-1.4,78.1*,.,0.7,-0.7
SMILES,Yeast superoxide,SMARCA2 activ,AHR activator,Hep lipid drop,SR-BI DiI inh,SR-BI uptake up
Clc1ccc(N=c2ssnc2Cl)cc1,97.2,0.3,59.5*,-1.9,-6.6,6.6
Cc1cc(NC(=O)c2sc(Nc3ccc(F)cc3)nc2N)no1,99.7,1.3,55.7*,3.0,34.0,-34.0
CN(C)CCNC(=O)Cc1ncc(C(F)(F)F)cc1Cl,94.3,-1.2,-1.5,7.0,-23.0,23.0
COc1ccc([C@H]2OC(=O)C[C@H]2C(=O)N2CCN(c3ccccc3C(F)(F)F)CC2)cc1OC,.,-5.0,.,.,.,.
CC(=O)N1CCc2c1cccc2S(=O)(=O)NC(CC(C)C)C(=O)Nc1ccccc1C (configuration not stated),.,2.6,.,.,.,.
O=C1NC(=Nc2cccc(O)c2)S/C1=C\c1cccnc1,110.7,7.9*,4.6,-10.0,.,.
CNc1nc(-c2c[nH]c3ccccc23)cs1,95.1,0.3,46.6,-6.7,18.8,-18.8
O=C(COCc1ccccc1)N1CC[C@H]2[C@H](CCCN2Cc2ccc(F)cc2)C1,.,-0.2,.,.,.,.
Cc1ccc(NC(=O)c2cc(Cl)nc3ccccc23)cc1,103.0,1.3,32.3,.,7.2,-7.2
O=C1NC2=C(CCc3ccccc32)C(c2ccc(Br)cc2)N1 (configuration not stated),106.3,-3.9,60.6*,-6.6,22.9,-22.9
O=C(N/N=C/c1cccc(O)c1)c1cc(-c2ccc3c(c2)OCO3)n[nH]1,89.5,-0.9,117.0*,7.3,0.0,0.0
CC(NC(=O)c1ccccc1Cl)c1ccc(-n2ccnc2)cc1 (configuration not stated),94.0,-0.3,53.9*,-8.7,0.9,-0.9
COc1ccc(/C=C2\Sc3ccc(C(=O)NC4CC4)cc3N(C)C2=O)cc1OC,91.8,-2.2,17.7,9.2,75.6*,-75.6
Cc1[nH]c2ccccc2c1CC(=O)Nc1ccc(Nc2cccnc2)c(-c2ccc(OC(F)(F)F)cc2)c1,.,-4.3,.,.,.,.
Cc1cc(-c2n[nH]c(=S)n2Cc2ccco2)n(C)n1,109.7,-2.9,2.2,4.9,-61.0,61.0*
CCOc1ccccc1NC(=O)NCc1ccccc1,86.1,-0.1,13.5,10.6,16.5,-16.5
C=CCN(c1ccccc1)S(=O)(=O)c1cccc(C(=O)Nc2ccc(N3CCOCC3)cc2)c1,.,0.2,.,.,80.2*,-80.2
O=C(Nc1scc(-c2ccccc2)c1C(=O)O)c1ccc(F)cc1,123.1,1.7,3.0,-0.5,-5.8,5.8
Cc1ccc(C(=O)Nc2ncc(Cc3ccc(F)cc3)s2)o1,105.1,7.9*,1.9,.,-19.3,19.3
C[C@H](O)[C@@H]1C(=O)N2CCc3c([nH]c4cccc(-c5ccccc5)c34)[C@@H]2C[C@@H]1N(C)C(=O)c1ccccc1,.,-3.8,.,.,.,.
O=C(CSc1nnc(-c2ccc(Cl)cc2)n1Cc1ccco1)c1cccs1,90.5,0.8,87.3*,-24.4,22.9,-22.9
CCOC(=O)Cc1c(C)nc2cc(-c3ccc(C)cc3)[nH]n2c1=O,105.3,2.2,20.4,-3.6,3.5,-3.5

# Bioassay records as filed in PubChem.
